The values that follow come from ChEMBL document CHEMBL4261642, “Design, synthesis, and ex vivo evaluation of a selective inhibitor for retinaldehyde dehydrogenase enzymes” (Bioorg Med Chem, 2018).

By Km is commonly meant the substrate concentration at which the rate is half of its maximum. In general, Ki refers to a measure of affinity in units of concentration, obtained from inhibition or displacement. The term IC50 denotes the point on the concentration scale where inhibition reaches its midpoint. Broadly, the inhibition is the percentage by which the read-out fell short of the control.

Each structure is given as a SMILES string.

Assay [1] has as its target T1, Retinal dehydrogenase 2 (Gallus gallus) (UniProt O93344).
T1 sequence (whole entry): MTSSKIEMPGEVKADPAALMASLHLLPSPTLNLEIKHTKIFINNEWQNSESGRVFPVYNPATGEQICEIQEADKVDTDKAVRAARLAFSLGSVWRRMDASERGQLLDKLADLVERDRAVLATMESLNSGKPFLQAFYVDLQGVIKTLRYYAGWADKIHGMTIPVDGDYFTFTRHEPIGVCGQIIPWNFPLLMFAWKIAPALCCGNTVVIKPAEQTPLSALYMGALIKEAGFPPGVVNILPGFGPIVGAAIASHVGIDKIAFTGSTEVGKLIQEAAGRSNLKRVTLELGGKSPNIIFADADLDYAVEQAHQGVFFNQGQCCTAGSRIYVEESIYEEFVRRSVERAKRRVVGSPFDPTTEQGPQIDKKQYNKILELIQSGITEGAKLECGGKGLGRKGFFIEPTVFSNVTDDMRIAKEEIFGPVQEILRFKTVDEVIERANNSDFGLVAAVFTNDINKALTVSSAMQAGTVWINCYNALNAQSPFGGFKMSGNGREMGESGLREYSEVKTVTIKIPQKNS
The assay is described as follows: Inhibition of N-terminal His6-tagged recombinant chick RALDH2 expressed in Escherichia coli BL21(DE3) cells up to 500 nM using RAL as substrate assessed as rate of inactivation preincubated up to 40 mins followed by substrate addition and measured after 30 mins in presence of NADH by fluorescence assay. The procedure, abridged: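 Chick RALDH2 pre-incubated 10, 20 and 40 min with 0–500 nM inhibitor, then assayed with retinaldehyde/NAD+ by fluorimetric NADH. kobs taken from linear regression of log % activity remaining versus pre-incubation time. KI and kinact obtained by nonlinear regression of kobs versus inhibitor concentration.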

Assay [2] is filed under the species Gallus gallus. The assay is described as follows: Inhibition of N-terminal His6-tagged recombinant chick RALDH3 expressed in Escherichia coli BL21(DE3) cells at 250 nM using RAL as substrate assessed as Km preincubated for 20 mins followed by substrate addition and measured after 30 mins in presence of NADH by fluorescence assay (reference value: 84.45 +/- 30.99 microM).

Assay [3] concerns the target T1, Retinal dehydrogenase 2 (Gallus gallus). The assay is described as follows: Inhibition of N-terminal His6-tagged recombinant chick RALDH2 expressed in Escherichia coli BL21(DE3) cells at 250 nM using RAL as substrate assessed as remaining activity preincubated for 20 mins followed by all-trans-retinaldehyde and substrate addition measured after 30 mins in presence of NAD+ by fluorescence assay. The method in brief:
(§1)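 Chick RALDH2 (91 nM) pre-incubated with 250 nM inhibitor for 0–80 min at 37°C, alone or with 250 μM retinaldehyde or 250 μM NAD+. Reaction then started with the missing substrate and/or cofactor (250 μM retinaldehyde, 4 mM NAD), 30 min at 37°C. Fluorimetric NADH; % activity remaining. Triplicates.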

For assay [4], the target named is T2, Aldehyde dehydrogenase 1A1 (Gallus gallus, UniProt P27463).
T2 sequence (P27463 whole entry): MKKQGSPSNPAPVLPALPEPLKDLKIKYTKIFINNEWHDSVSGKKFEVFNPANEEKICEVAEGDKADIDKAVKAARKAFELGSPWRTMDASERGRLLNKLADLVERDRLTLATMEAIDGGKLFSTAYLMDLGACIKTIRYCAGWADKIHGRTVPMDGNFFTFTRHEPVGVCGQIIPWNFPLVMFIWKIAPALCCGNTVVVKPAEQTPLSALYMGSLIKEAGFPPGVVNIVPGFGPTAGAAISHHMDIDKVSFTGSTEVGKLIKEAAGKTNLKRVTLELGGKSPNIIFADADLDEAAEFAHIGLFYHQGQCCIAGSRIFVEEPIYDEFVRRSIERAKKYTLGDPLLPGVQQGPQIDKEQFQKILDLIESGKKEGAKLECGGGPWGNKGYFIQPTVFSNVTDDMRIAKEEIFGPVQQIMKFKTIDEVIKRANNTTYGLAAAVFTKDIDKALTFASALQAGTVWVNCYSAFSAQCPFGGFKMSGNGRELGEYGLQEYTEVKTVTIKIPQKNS
The assay can be described thus: Inhibition of N-terminal His6-tagged recombinant chick RALDH1 expressed in Escherichia coli BL21(DE3) cells using RAL as substrate measured after 30 mins in presence of NADH by Morrison's plot analysis. The procedure, abridged: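 Ki obtained by fitting the Morrison tight-binding equation to the 20-min pre-incubation retinaldehyde/NADH fluorescence inhibition data. Inputs were enzyme concentration (RALDH1 0.358, RALDH2 0.091, RALDH3 0.355, hRALDH2 0.176 μM), substrate concentration and Km. Triplicates from 3–5 independent experiments.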

The test system of assay [5] is HEK293. The assay is described as follows: Cytotoxicity against doxycycline-inducible chicken RALDH2 expressing HEK293 cells by measuring ATP production after 24 hrs by CelTiter-Glo assay. The format is cell-based. Particulars: Homo sapiens, HEK293, 24 h. The method in brief: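 (Dox)RALDH2-eGFP HEK293 cells seeded at 10,000/well in DMEM + 10% FBS for 24 h, then switched to DMEM with 0.1% FBS containing 0–50 μM compound in DMSO (<0.5%) for 24 h at 37°C, 5% CO2. ATP read by luminescence and expressed as % of vehicle (0.5% DMSO) control. Two experiments, n = 5 per concentration.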

The species entered for assay [6] is Gallus gallus. The assay can be described thus: Inhibition of N-terminal His6-tagged recombinant chick RALDH3 expressed in Escherichia coli BL21(DE3) cells at 250 nM using RAL as substrate assessed as Vmax preincubated for 20 mins followed by substrate addition and measured after 30 mins in presence of NADH by fluorescence assay (reference value: 107.3 +/- 15.97 pmol/microM/min).

Assay [7] deals with T1, Retinal dehydrogenase 2 (Gallus gallus). The assay can be described thus: Inhibition of N-terminal His6-tagged recombinant chick RALDH2 expressed in Escherichia coli BL21(DE3) cells at 250 nM using RAL as substrate assessed as remaining activity preincubated for 10 mins followed by all-trans-retinaldehyde and substrate addition measured after 30 mins in presence of NAD+ by fluorescence assay. The method in brief: as §1

Assay [8] addresses T3, Retinal dehydrogenase 2 (Gallus gallus, UniProt O93344).
T3 sequence (O93344 whole entry): T1 sequence (whole entry)
The assay can be described thus: Inhibition of chick RALDH2 expressed in doxycycline-inducible HEK293 cells assessed as inhibition of ATRA synthesis after 24 hrs in presence of […]. The format is cell-based.

Assay [9] has as its target T3, Retinal dehydrogenase 2. The assay can be described thus: Inhibition of N-terminal His6-tagged recombinant chick RALDH2 expressed in Escherichia coli BL21(DE3) cells using RAL as substrate preincubated for 20 mins followed by substrate addition and measured after 30 mins in presence of NADH by fluorescence assay. The method in brief:
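Purified His-tagged recombinant enzyme in dialysis buffer with 2 mM DTT. Amounts were chick RALDH1 2 μg (0.358 μM), chick RALDH2 0.5 μg (0.091 μM), chick RALDH3 2 μg (0.355 μM) and human RALDH2 1 μg (0.176 μM). Enzyme pre-incubated 20 min at 37°C with 0–10 μM inhibitor in DMSO. Reaction started with final 4 mM NAD+ in pyrophosphate pH 8.2 buffer plus 250 μM retinaldehyde, 30 min at 37°C. NADH read fluorimetrically (Ex/Em 540/590) against a standard curve. Triplicates, 3–5 experiments.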

Assay [10] concerns the target T1, Retinal dehydrogenase 2 (Gallus gallus). The assay can be described thus: Inhibition of RALDH2 in living intact choroid isolated from 4 day recovering chick eyes assessed as inhibition of ATRA synthesis at 1 uM after 24 hrs in presence of […].

On to `CC1=C(/C=C/C(C)=C/C=C/C(C)=C/C(=O)C(Cl)Cl)C(C)(C)CCC1`, for which the kobs in [1] was in the range of 2.8e-05 to 0.012 min⁻¹. In assay [2], the Michaelis-Menten constant (Km) is 46.1 µM. For the same compound, the Activity in assay [3] was found to be 27.8%; in [7] it was 30.4%. Besides, the Ki in [4] stood at 194 nM. Also, the results for the half-maximal inhibitory concentration (IC50) in [5], in assay [8] and in [9] were 3090 nM, 187 nM and 55 nM, respectively. The Vmax in assay [6] came out at 41.6 pmol/µM/min. For the same compound, the inhibition in assay [10] stood at 42%.
